Data published in ChEMBL document CHEMBL1125914, “Activity of acyclic 6-(phenylselenenyl)pyrimidine nucleosides against human immunodeficiency viruses in primary lymphocytes” (J Med Chem, 1991).

Legend:
[1] = Antiviral activity against human peripheral blood mononuclear cells, infected with HIV-1(strain LAV); assay type: functional
Method in brief: (§1)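 Human PBM cells were infected with HIV-1 strain LAV or HIV-2 strain ROD-2. On day 6 after infection, virus in the cell supernatant was quantitated by reverse transcriptase assay using poly(rA)n-oligo(dT)12-18 as template-primer. EC50 was derived from the concentration-response curve by the Chou–Talalay median-effect method.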

[2] = The compound was tested for toxicity in Vero cells; assay type: cell-based; conditions: Chlorocebus sabaeus (African green monkey)
[3] = Antiviral activity against human peripheral blood mononuclear cells, infected with HIV-2(strain ROD-2); assay type: functional; method in brief: as §1
Nucleic Acid = assay: Inhibitory activity against DNA polymerase-alpha derived from peripheral blood mononuclear cells; design: species or system Homo sapiens
Method in brief: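 Selectivity counter-screen against DNA polymerase α purified from human PBM cells. Median inhibitory concentration derived from the concentration-response curve by the Chou–Talalay median-effect method.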

Vero [4] = assay: Antiviral activity against Vero cells, infected with HSV-1; assay type: functional, cell-based; conditions: Chlorocebus sabaeus
Method in brief: (§2)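 Plaque reduction assay in Vero cells infected with HSV-1 strain F. Median effective concentration taken from the concentration-response curve by the Chou–Talalay median-effect method.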

[5] = The compound was tested for toxicity in peripheral blood mononuclear cells; assay type: functional, Homo sapiens
Vero [6] = assay: Antiviral activity against Vero cells, infected with HSV-1.; assay type: functional, cell-based; conditions: Chlorocebus sabaeus; method in brief: as §2
[7] = The compound was tested for toxicity in Vero cells.; assay type: cell-based; conditions: Chlorocebus sabaeus (African green monkey)
[8] = Antiviral activity against human peripheral blood mononuclear cells, infected with HIV-1(strain LAV).; assay type: functional
Method in brief: (§3)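 Primary human PBM cells infected with virus and exposed to compound. Virus in cell supernatant was quantified on day 6 post-infection by reverse transcriptase assay using poly(rA)n-oligo(dT)12-18 template-primer on disrupted virions. EC50 derived from the concentration-response curve by the Chou–Talalay median-effect method.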

[9] = The compound was tested for toxicity in peripheral blood mononuclear cells.; assay type: functional, Homo sapiens
[10] = biological target: T1, Human immunodeficiency virus type 1 reverse transcriptase (Human immunodeficiency virus 1, UniProt Q72547); assay: Inhibition of HIV-1 reverse transcriptase recombinant p66
[11] = biological target: T1, Human immunodeficiency virus type 1 reverse transcriptase; assay: Inhibition of HIV-1 reverse transcriptase.
[12] = Antiviral activity against human peripheral blood mononuclear cells, infected with HIV-2(strain ROD-2).; assay type: functional; method in brief: as §3

Row | EC50 [8] | IC50 [11] | EC50 [12] | SMILES | EC50 [1] | IC50 [2] | EC50 [3] | IC50 (Nucleic Acid) | EC50 (Vero [4]) | IC50 [5] | EC50 (Vero [6]) | IC50 [7] | IC50 [9] | IC50 [10]
1 | – | – | – | Cc1c([Se]c2ccccc2)n(COCCO)c(=O)[nH]c1=O | 0.96 µM | > 100 µM | 25.6 µM | > 100 µM | > 100 µM | > 200 µM | – | – | – | –
2 | > 100 µM | – | – | O=c1[nH]c(=O)n(COCCO)cc1Cl | – | – | – | – | – | – | > 100 µM | > 100 µM | – | –
3 | > 100 µM | – | – | O=c1[nH]c(=O)n(COCCO)cc1Br | – | – | – | – | – | – | > 100 µM | > 100 µM | 100 µM | –
4 | – | – | – | O=c1cc([Se]c2ccccc2)n(COCCO)c(=O)[nH]1 | 13 µM | > 100 µM | 9.6 µM | > 100 µM | > 200 µM | > 100 µM | – | – | – | –
5 | – | – | – | Cc1cn([C@H]2C[C@H](N=[N+]=[N-])[C@@H](CO)O2)c(=O)[nH]c1=O [ZIDOVUDINE] | 0.004 µM | 26 µM | < 0.002 µM | > 100 µM | > 100 µM | > 100 µM | – | – | – | < 0.1 µM
6 | 5.3 µM | 17.5 µM | > 100 µM | Cc1c(Sc2ccccc2)n(COCCO)c(=O)[nH]c1=O [HEPT] | – | – | – | > 100 µM | – | – | > 100 µM | > 100 µM | > 100 µM | –
7 | – | – | – | O=c1[nH]c(=O)n(COCCO)c([Se]c2ccccc2)c1F | 2 µM | 25.7 µM | 9.1 µM | > 100 µM | > 100 µM | > 100 µM | – | – | – | –
8 | – | – | – | O=c1[nH]c(=O)n(COCCO)c([Se]c2ccccc2)c1Br | 3.7 µM | 8.2 µM | 2 µM | > 100 µM | > 100 µM | > 100 µM | – | – | – | –
9 | > 100 µM | – | – | Cc1cn(COCCO)c(=S)[nH]c1=O | – | – | – | – | – | – | > 100 µM | > 100 µM | > 100 µM | –
10 | – | – | – | Cc1c([Se]c2ccccc2)n(COCCO)c(=S)[nH]c1=O | 2.8 µM | 60.7 µM | 5.8 µM | > 100 µM | > 100 µM | > 100 µM | – | – | – | –
11 | > 100 µM | – | – | Cc1cn(COCCO)c(=O)[nH]c1=O | – | – | – | – | – | – | > 100 µM | > 100 µM | > 100 µM | –
12 | > 100 µM | – | – | O=c1[nH]c(=O)n(COCCO)cc1F | – | – | – | – | – | – | > 100 µM | > 100 µM | 67 µM | –
13 | – | – | – | O=c1[nH]c(=O)n(COCCO)c([Se]c2ccccc2)c1Cl | 3.1 µM | 7.5 µM | 7.9 µM | > 100 µM | > 100 µM | > 100 µM | – | – | – | –
14 | – | – | – | O=c1ccn(COCCO)c(=O)[nH]1 | > 100 µM | > 100 µM | – | – | > 100 µM | > 100 µM | – | – | – | –
